Test results taken from PMC4485437 (Biochemistry, 2015).

Columns and labels:
[1] = molecular target: T1, VcMTANA113P/V153I/R158G (Vc[…]) (Vibrio cholerae serotype O1, UniProt Q9KPI8, A113P/R158G/V153I); assay: Luminescence-based steady-state kinetic assay; assay type: biochemical; settings: substrate MTA
EcMTAN [2] = molecular target: T2, EcMTAN (Escherichia coli, UniProt P0AF12); assay: Luminescence-based steady-state kinetic assay; assay type: biochemical; settings: substrate MTA
Summary of the method: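 His6-tagged enzyme was expressed in E. coli BL21(DE3) (1 mM IPTG, 37°C, 10 h) and purified on Ni-NTA. Product adenine was converted to ATP by excess yeast APRTase (20 microunits/well) and C. symbiosum PPDK (320 microunits/well), then read by luciferase luminescence at 570 nm. Enzyme 5–25 pM; reactions started with 0.02–1 μM MTA.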

VcMTAN (WT) [3] = molecular target: T3, VcMTAN (WT) (Vibrio cholerae serotype O1, UniProt Q9KPI8); assay: Luminescence-based steady-state kinetic assay; assay type: biochemical; settings: substrate MTA
VcMTANV153I [4] = molecular target: T4, VcMTANV153I (Vibrio cholerae serotype O1, UniProt Q9KPI8, V153I); assay: Luminescence-based steady-state kinetic assay; assay type: biochemical; settings: substrate MTA
[5] = molecular target: T5, VcMTANA113P/V153I (VcMTANDOUBLE) (Vibrio cholerae serotype O1, UniProt Q9KPI8, A113P/V153I); assay: Luminescence-based steady-state kinetic assay; assay type: biochemical; settings: substrate MTA
VcMTANA113P [6] = molecular target: T6, VcMTANA113P (Vibrio cholerae serotype O1, UniProt Q9KPI8, A113P); assay: Luminescence-based steady-state kinetic assay; assay type: biochemical; settings: substrate MTA
[7] = system: E. coli DHFR (EcDHFR) Asp27Glu; settings: Asp27Glu vs native EcDHFR; cited from earlier work
VcMTANV153I [8] = molecular target: T4, VcMTANV153I; assay: Titration of [14C]MTDIA to MTAN; assay type: binding; settings: MTAN dimer 27−33 μM
VcMTANA113P [9] = molecular target: T6, VcMTANA113P; assay: Isothermal titration calorimetry; assay type: binding; settings: for ΔH / ΔG / TΔS: 25°C; for ΔG: calculated from Ki*; for TΔS: from Gibbs free energy equation
VcMTANA113P [10] = molecular target: T6, VcMTANA113P; assay: Titration of [14C]MTDIA to MTAN; assay type: binding; settings: MTAN dimer 27−33 μM
VcMTAN (WT) [11] = molecular target: T3, VcMTAN (WT); assay: Isothermal titration calorimetry; assay type: binding; settings: 25°C; for ΔG: calculated from Ki*; for TΔS: from Gibbs free energy equation
Summary of the method: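 Enzyme expressed in E. coli BL21(DE3) and Ni-NTA purified, then stripped of bound adenine by dialysis against phosphate buffer with activated charcoal. Sample cell held 60–120 μM dimer; test compound in dialysate was injected, degassed solutions, 25°C. Fit to a two-independent-site model gave ΔH per catalytic site. ΔG = RT ln Ki*, with Ki* from 0.8 mM MTA plus xanthine oxidase at 305 nm. −TΔS came from the Gibbs equation.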

VcMTAN (WT) [12] = molecular target: T3, VcMTAN (WT); assay: Titration of [14C]MTDIA to MTAN; assay type: binding; settings: MTAN dimer 27−85 μM
EcMTAN [13] = molecular target: T2, EcMTAN; assay: Isothermal titration calorimetry; assay type: binding; settings: 25°C; for ΔG: calculated from Ki*; for TΔS: from Gibbs free energy equation
Summary of the method: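 Copurified adenine stripped by dialysis against phosphate buffer with activated charcoal. 60–120 μM dimer in cell, dialysate as reference. Test compound in dialysate; solutions filtered and degassed. Titrated at 25°C. Isotherms fit to two independent sites; ΔH from integrated heat. ΔG = RT ln Ki*, using first-site […] from low-substrate luciferase-coupled assay. −TΔS from ΔG = ΔH − TΔS.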

[14] = molecular target: T5, VcMTANA113P/V153I (VcMTANDOUBLE); assay: Isothermal titration calorimetry; assay type: binding
[15] = molecular target: T1, VcMTANA113P/V153I/R158G (Vc[…]); assay: Isothermal titration calorimetry; assay type: binding; settings: single site, 25°C
[16] = molecular target: T5, VcMTANA113P/V153I (VcMTANDOUBLE); assay: Titration of [14C]MTDIA to MTAN; assay type: binding; settings: MTAN dimer 27−33 μM
VcMTANV153I [17] = molecular target: T4, VcMTANV153I; assay: Isothermal titration calorimetry; assay type: binding
[18] = single site, 25°C, from Gibbs free energy equation

5′-methylthioadenosine [MTA]
kcat [1]: 0.11 ± 0.01 s⁻¹ | Km ([1]; first-catalytic site filling): 0.536 ± 0.122 µM | kcat (EcMTAN [2]): 0.32 ± 0.01 s⁻¹ | Km (EcMTAN [2]; first-catalytic site filling): 0.139 ± 0.018 µM | kcat (VcMTAN (WT) [3]): 0.18 ± 0.01 s⁻¹ | Km (VcMTAN (WT) [3]; first-catalytic site filling): 0.061 ± 0.006 µM | kcat (VcMTANV153I [4]): (7.9 ± 4) × 10^−3 s^−1 | Km (VcMTANV153I [4]; first-catalytic site filling): 0.43 ± 0.047 µM | kcat [5]: (7.4 ± 3) × 10^−2 s^−1 | Km ([5]; first-catalytic site filling): 0.202 ± 0.023 µM | kcat (VcMTANA113P [6]): 0.17 ± 0.01 s⁻¹ | Km (VcMTANA113P [6]; first-catalytic site filling): 0.262 ± 0.029 µM

CN(Cc1cnc2nc(N)nc(N)c2n1)c1ccc(C(=O)N[C@@H](CCC(=O)O)C(=O)O)cc1 [methotrexate]
methotrexate affinity decrease [7]: 176 fold

Nc1nc(=O)c2c([nH]1)NCC(CNc1ccc(C(=O)N[C@@H](CCC(=O)O)C(=O)O)cc1)=N2 [DHF, 7,8-dihydrofolate]
KM(DHF) increase [7]: 20 fold

CSC[C@H]1CN(Cc2c[nH]c3c(N)ncnc23)C[C@@H]1O [MTDIA, 4′-deaza-1′-aza-2′-deoxy-1′-(9-[^14C]methylene)-Immucillin-A]
binding of MTDIA* on titration to one or two catalytic sites per dimer (VcMTANV153I [8]): left more MTDIA* unbound as both the first and second sites were titrated | enthalpy of MTDIA binding less favorable than parent VcMTAN (VcMTANA113P [9]; VcMTANA113P vs VcMTAN): 3 kcal/mol | ΔH (VcMTANA113P [9]; first site): -2.9 ± 0.1 kcal/mol | ΔG (VcMTANA113P [9]; first site): -13.9 ± 0.1 kcal/mol | TΔS (VcMTANA113P [9]; first site): -11.0 ± 0.1 kcal/mol | ΔH (VcMTANA113P [9]; second site): -1.8 ± 0.2 kcal/mol | ΔG (VcMTANA113P [9]; second site): -13.5 ± 0.8 kcal/mol | TΔS (VcMTANA113P [9]; second site): -11.7 ± 0.8 kcal/mol | binding of MTDIA* on titration to one or two catalytic sites per dimer (VcMTANA113P [10]): complete binding at the first site and near-stoichiometric binding at the second site | ΔH (VcMTAN (WT) [11]; first site): -6.0 ± 0.2 kcal/mol | ΔG (VcMTAN (WT) [11]; first site): -15.8 ± 0.1 kcal/mol | TΔS (VcMTAN (WT) [11]; first site): -9.8 ± 0.2 kcal/mol | ΔH (VcMTAN (WT) [11]; second site): -2.6 ± 0.3 kcal/mol | ΔG (VcMTAN (WT) [11]; second site): -14.3 ± 0.2 kcal/mol | TΔS (VcMTAN (WT) [11]; second site): -11.7 ± 0.4 kcal/mol | binding of MTDIA* on titration to one or two catalytic sites per dimer (VcMTAN (WT) [12]): complete binding at the first site and near-stoichiometric binding at the second site | ΔH (EcMTAN [13]; first site): -18.9 ± 0.2 kcal/mol | ΔG (EcMTAN [13]; first site): -17.4 ± 0.9 kcal/mol | TΔS (EcMTAN [13]; first site): 1.5 ± 0.9 kcal/mol | ΔH (EcMTAN [13]; second site): -16.8 ± 0.2 kcal/mol | ΔG (EcMTAN [13]; second site): -10.2 ± 0.1 kcal/mol | TΔS (EcMTAN [13]; second site): 6.6 ± 0.2 kcal/mol | enthalpy of MTDIA binding more favorable than that of VcMTANA113P ([14]; VcMTANDOUBLE vs VcMTANA113P): -1.0 kcal/mol | ΔH ([14]; single site, 25°C): -3.9 ± 0.1 kcal/mol | ΔG ([14]; single site, 25°C, calculated from Ki*): -15.7 ± 0.1 kcal/mol | TΔS [14, 18]: -11.8 ± 0.1 kcal/mol | ΔH [15]: -4.8 ± 0.2 kcal/mol | ΔG ([15]; calculated from Ki*): -13.3 ± 0.1 kcal/mol | TΔS ([15]; from Gibbs free energy equation): -8.5 ± 0.2 kcal/mol | binding of MTDIA* on titration to one or two catalytic sites per dimer [16]: left more MTDIA* unbound as both the first and second sites were titrated | enthalpy of MTDIA binding more favorable than that of VcMTANA113P (VcMTANV153I [17]; VcMTANV153I vs VcMTANA113P): -2.0 kcal/mol | ΔH (VcMTANV153I [17]; single site, 25°C): -4.9 ± 0.1 kcal/mol | TΔS (VcMTANV153I [17]; [18]): -5.7 ± 0.2 kcal/mol
